TRPML3 agonist: human TRPML3 channel agonists, primary screen, cell-based, HEK293 TRPML3-YFP, Fluo-8 calcium fluorescence, 3 µM. Mucolipin-3 (Homo sapiens), Q8TDD5. 100% = the carbachol control signal. activation, % at 3 µM. 220,000 tested, 0.29% active. AID 1448, 2008;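 active = activation above its plate's cutoff, the mean activation of the plate's test wells plus 3 SD, cut at about 12% in these data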;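 note: 0% = DMSO only wells and 100% = carbachol wells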
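Material: TRPML3-YFP stable HEK293 cells | Dosing: One concentration, 3 µM nominal, 0.3% DMSO | Timing: 125 s total fluorescence read per well | Technique: Fluo-8 calcium dye fluorescence, ex 470-495, em 515-575 nm | Measure: Percent activation from peak-to-basal fluorescence ratio, scaled between DMSO and carbachol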
CRFR2-BP antag: antagonists of CRF-BP/CRF-R2 complex, primary screen, cell-based, HEK293, calcium dye fluorescence, uHTS. AID 588475, 2011. 350,000 tested, 0.59% active. inhibition, % at 11.8 µM. CRF-induced calcium fluorescence;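 active = inhibition of the ligand-induced calcium signal above about 50% at the single tested concentration, limit read from the data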
TRPN1 ag: zebrafish TRPN1 channel agonists, primary screen, cell-based, HEK293, calcium fluorescence; transient receptor potential cation channel N1 (TRPN1/NompC), Danio rerio; HEK293 zebrafish TRPN1-YFP, Fluo-8 calcium fluorescence; 100% = response to 87 µM carbachol; activation, % at 3 µM; 220,000 tested, 0.18% active; AID 1424, 2008;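 active = activation above its plate's cutoff, the mean activation of test wells on that plate plus 3 SD, cut at about 19% in these data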;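 note: 0% = DMSO alone and 100% = 87 µM carbachol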
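Material – zebrafish TRPN1-YFP in HEK293 cells · Doses – 3 µM single point · Schedule – dye 1 h 37 °C plus 30 min RT · Signal – Fluo-8 calcium fluorescence, excitation 470-495 nm, emission 515-575 nm · Read-out – % activation versus carbachol response · Control set – carbachol high, DMSO low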
GPR7 antagonist: GPR7 receptor antagonists, primary screen, cell-based, fluorescence, single concentration. Neuropeptides B/W receptor type 1 (Homo sapiens), P48145. GPR7-expressing cells, fluorescence antagonist assay. inhibition, % at 4.4 µM. 290,000 tested, 1.1% active. AID 1861, 2009; in the data active = inhibition above about 16%, passing the limit was not always enough;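 note: cells stimulated with the agonist NPW; 0% = agonist with vehicle and 100% = vehicle without agonist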
Target sequence (P48145 whole entry, looked up): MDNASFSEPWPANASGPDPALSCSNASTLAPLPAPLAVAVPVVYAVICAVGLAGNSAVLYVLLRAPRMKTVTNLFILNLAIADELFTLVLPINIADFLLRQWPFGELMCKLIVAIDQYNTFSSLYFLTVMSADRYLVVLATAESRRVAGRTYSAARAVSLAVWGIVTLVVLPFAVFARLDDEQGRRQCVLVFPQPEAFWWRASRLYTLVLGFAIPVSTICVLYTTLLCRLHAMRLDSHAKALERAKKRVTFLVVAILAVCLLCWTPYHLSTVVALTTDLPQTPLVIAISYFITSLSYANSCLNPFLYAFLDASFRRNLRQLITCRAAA
CRFBP-R2 agonist: agonists of CRF-BP/CRF-R2 complex, primary screen, cell-based, HEK293, calcium dye fluorescence, uHTS; CRF-binding protein / CRF receptor 2 complex (human); 350,000 tested, 0.46% active; activation, % at 13.2 µM; calcium dye fluorescence (FLIPR); percent of saturating CRF peptide response;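 active = activation of at least 50%, plus an integration ratio under a set limit after plate pattern correction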;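 note: plate controls were neutral control wells without compound for no effect and CRF at EC100 for full effect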
TRPN1 ag 2: zebrafish TRPN1 channel agonists, counter-screen for TRPML3 agonist project, cell-based, HEK293 TRPN1-YFP, Fluo-8 calcium; shares compounds with TRPML3 agonist; Fluo-8 calcium fluorescence; scaled: carbachol wells 100%, DMSO wells 0%; activation, % at 3 µM; 310 tested, 10% active;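 active = mean activation over replicates above a set limit taken from the earlier TRPN1 channel primary screen, cut at about 19% in these data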;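 note: 100% = carbachol and 0% = 0.3% DMSO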
TRPML3 ag conf: human TRPML3 channel agonists, confirmation, cell-based, HEK293 TRPML3-YFP, Fluo-8 calcium, triplicate; Fluo-8 calcium fluorescence; 100% set by carbachol, 0% by DMSO; shares compounds with TRPML3 agonist; AID 1526, 2009; 310 tested, 80% active; activation, % at 3 µM;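 active = activation above a set limit derived from the earlier primary screen, cut at about 12% in these data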
GPR7 antag cf: GPR7 receptor antagonists, confirmation, cell-based, fluorescence, single concentration; AID 1952, 2009; GPR7-expressing cells, calcium fluorescence antagonist mode; 2,400 tested, 52% active; inhibition, % at 4.4 µM; shares compounds with GPR7 antagonist; in the data active = inhibition above about 24%;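 note: stimulated with the GPR7 agonist NPW; 0% = agonist plus vehicle and 100% = vehicle alone without agonist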
MCHR1 antag: MCHR1 antagonists in cells, counter-screen for GPR7 antagonist project, cell-based, fluorescence, human | shares compounds with GPR7 antagonist | MCHR1-expressing cells, fluorescence antagonist assay | inhibition, % at 4.4 µM | 2,400 tested, 62% active | AID 2148, 2009; in the data active = inhibition above about 22%;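 note: 0% = vehicle with agonist and 100% = vehicle without agonist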
The depositor's hits bear a star; . = not tested or not shown. Only some compounds are listed: those with a hit (about 2% of all), similar ones and a draw of the others.

SMILES	TRPML3 agonist	CRFR2-BP antag	TRPN1 ag	GPR7 antagonist	CRFBP-R2 agonist	GPR7 antag cf	MCHR1 antag	others
Fc1ccc2c(c1)nnn2C1CCN(Cc2nnnn2C2CCCCC2)CC1	-0.5	-5.0	0.8	26.6*	0.0	12.5	4.9
Cc1nn(C)c(C)c1P(=S)(c1c(C)nn(C)c1C)N(C)C	0.3	3.0	-0.1	25.9*	1.1	-11.1	-3.5
O=C(O)CC[N+](=O)[O-]	.	18.7	.	.	-2.1	.	.
CCOC(=O)c1c(N)n(Cc2ccco2)c2nc3ccccc3nc12	15.4*	-2.7	4.3	-8.5	12.7	.	.	TRPN1 ag 2=3.8;TRPML3 ag conf=2.5
NC(=O)CS(=O)C(c1ccccc1)c1ccccc1 (centres undefined)	1.1	.	1.0	-11.0	.	.	.
CCOc1ccc(-c2cc(C)[n+](CCc3ccc(OC)c(OC)c3)c(-c3ccc(OCC)cc3)c2)cc1	.	0.9	.	54.2*	0.1	65.9*	61.4*
Cc1ccc(OCC(=O)N2CCN(Cc3ccc([N+](=O)[O-])cc3)CC2)cc1	2.5	23.0	6.7	21.4*	1.8	28.0*	35.7*
CCN(CC)C(=O)c1ccc(NC(=O)COC(=O)c2ccc(Cl)s2)cc1	.	4.3	.	.	-1.5	.	.
O=C(CCCc1ccccc1)NCCc1cnc[nH]1	.	-10.0	.	7.9	5.2	.	.
CCCNC(=O)N1[C@H]2CC[C@@H]1C(C(=O)OC)=C(c1ccc3ccccc3c1)C2	.	-3.9	.	.	-1.1	.	.
CC1CN1P1(=O)OCC(C)([N+](=O)[O-])CO1 (centres undefined)	.	5.9	.	.	2.1	.	.
CCN1/C(=C\C=C\C2=[N+](CC)c3ccccc3C2(C)C)C(C)(C)c2ccccc21	158.5*	-275.6	316.8*	98.2*	260.2*	102.7*	105.5*
Cc1cccc(OCC(=O)N2CCN(Cc3ccc([N+](=O)[O-])cc3)CC2)c1	1.1	32.1	2.1	13.3	-0.8	.	.
CCC1CN1P(=O)(Oc1ccc(Cl)cc1)N1CC1CC (centres undefined)	.	7.4	.	.	7.9	.	.
CCOc1cc2c(cc1OCC)-n1cccc1C(c1ccc(C)cc1C)NC2 (centres undefined)	.	-9.5	.	37.9*	0.9	19.4	23.1*
Cc1[nH]c2ccc(OC(F)(F)F)cc2c1CCNCc1ccc(Cl)cc1	.	-9.1	.	36.1	3.6	.	.
COC(=O)C1=C(c2ccc3ccccc3c2)C[C@@H]2CC[C@H]1N2C(=O)N1CCC(C)CC1	.	5.6	.	.	0.4	.	.
COCCCNP1(=O)OCC(C)([N+](=O)[O-])CO1 (centres undefined)	.	4.6	.	.	0.2	.	.
NCCc1c[nH]c2ccccc12	0.6	-3.8	0.0	-5.4	0.0	.	.
CCOC(=O)c1cccc(C2=C(CNC(=O)c3ccc([N+](=O)[O-])cc3)[C@H]3CC[C@@H](C2)N3Cc2ccccc2)c1	.	-8.3	.	.	-1.3	.	.
O=C(Nc1nccs1)C(Cl)(Cl)Cl	1.0	1.9	1.4	-11.4	2.8	.	.
N#CCCn1cc(C(=O)Nc2ccc([N+](=O)[O-])cc2)c(-c2ccc3c(c2)OCCO3)n1	0.9	-17.2	1.6	25.0*	0.9	0.7	12.8
CCOc1ccc(N=Cc2c(O)n(-c3cc(C)cc(C)c3)c(=O)[nH]c2=O)cc1	0.1	13.4	0.2	24.1*	0.6	-4.2	6.9
CCC1(CC)C(=O)NC(=NCCc2c[nH]c3ccccc23)NC1=O	-1.0	0.1	0.3	27.8*	-0.3	-3.2	7.4
C[C@]12CC[C@H](O)CC1=CC(=O)C1C2CC[C@]2(C)C(=O)[C@H](O)CC12 (some centres undefined)	.	-14.9	.	.	2.9	.	.
SMILES	TRPML3 agonist	CRFR2-BP antag	TRPN1 ag	GPR7 antagonist	CRFBP-R2 agonist	GPR7 antag cf	MCHR1 antag	others
Nc1cc(Cl)c2nonc2c1[N+](=O)[O-]	0.6	58.0*	-0.4	5.2	-2.6	.	.
Cc1ccc2ccccc2c1NC(=O)CNC1CCCCC1	0.1	-40.1	0.8	7.7	-0.7	.	.
CCc1ccccc1NC(=O)CNC1CCCCC1	-0.5	6.9	-1.7	25.3*	-0.4	-0.3	6.6
O=[N+]([O-])c1c(Cl)c(Cl)c(Cl)c(Cl)c1Cl	.	8.9	.	.	-0.2	.	.
CCCCOc1ccc(CCN)cc1Cl	0.7	-33.0	-2.4	28.9*	5.0	25.6*	30.5*
CCC(=O)c1cn(Cc2ccc(C#N)cc2)c2ccccc12	1.1	-3.0	-1.8	27.4*	-1.3	14.1	14.6
CCOc1ccc(N=Cc2c(O)n(-c3ccc(C)c(C)c3)c(=O)[nH]c2=O)cc1	0.7	5.0	-0.8	2.1	-2.5	.	.
CC/C(=N\NC(=O)c1ccccc1Cl)c1c(O)n(C2CCCCC2)c(=O)[nH]c1=O	.	-2.7	.	35.5*	0.6	-0.3	6.4
CCOC(=O)C1CCCN(c2ccc([N+](=O)[O-])c3nonc23)C1 (centres undefined)	112.6*	-141.3	290.9*	44.9*	207.8*	42.5*	68.0*
CCOc1cccc(CNCCc2c(C)[nH]c3ccc(OC(F)(F)F)cc23)c1O	.	-32.5	.	53.4*	1.9	84.2*	95.1*
O=C(Nc1ccc(Cl)cc1)Nc1nccs1	-0.1	-5.8	2.4	30.0*	-1.3	27.9*	42.4*
O=c1c2ccccc2nc(N2CCCC2)n1-c1ccc(Cl)cc1	-1.4	63.7*	-3.2	-8.2	-1.5	.	.
COc1ccc(-c2cc(=O)oc3c(C)c(OC(C)C(=O)N4C[C@H]5C[C@@H](C4)c4cccc(=O)n4C5)ccc23)cc1 (some centres undefined)	.	-7.0	.	11.3	-1.2	.	.
COC(=O)C1=C(c2cccc(Cl)c2)C[C@@H]2CC[C@H]1N2C(=O)N1CCCC1	.	17.4	.	.	-4.3	.	.
Cc1[nH]c2ccc(OC(F)(F)F)cc2c1CCNCc1cccc([N+](=O)[O-])c1	.	-11.9	.	43.0*	-1.2	35.0*	74.9*

Screening data (PubChem)
